# E-selectin induc: E-selectin induction in HUVECs, primary screen, imaging, HUVEC, immunofluorescence imaging, single point; activation, % at 7.58 µM; 0.37% of 260,000 active; AID 686992, 2013; P16581; normalized: neutral wells 0, TNF-alpha wells 100;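 active = mean E-selectin-positive cell signal at least 10% of the positive control, reached in at least 60% of replicates, without over 20% cell loss; inconclusive = no rule given, readout overlaps actives, possibly toxicity-flagged; inactive = the rest, including those meeting only one limit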
#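 Test system: HUVEC | Signal: Immunofluorescence imaging | Read-out: Percent E-selectin-positive cells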
# FGF22 binding: binders of human FGF22 protein, primary screen, FGF22 synaptogenesis inhibitor project, biophysical, thermal shift, single point; AID 651658, 2012; Fibroblast growth factor 22 (Homo sapiens), Q9HCT0; activity (Tm shift, normalised), % at 9.99 µM; 1.5% of 340,000 active; recombinant FGF22 thermal shift, SYPRO orange fluorescence; percent of sucrose octasulfate shift, DMSO zero;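 active = mean Tm shift, scaled 0 neutral to 100 positive control, at about 1.3% or above, every replicate too, limit read from the data; inconclusive = no clear call, values can overlap the other calls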
# Target sequence (Q9HCT0 whole entry, looked up): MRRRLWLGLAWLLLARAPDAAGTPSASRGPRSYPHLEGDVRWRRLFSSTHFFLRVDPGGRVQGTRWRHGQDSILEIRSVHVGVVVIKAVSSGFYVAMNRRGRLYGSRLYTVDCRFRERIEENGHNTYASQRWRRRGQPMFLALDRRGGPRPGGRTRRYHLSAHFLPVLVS
# S100A4 MyoIIA: inhibitors of S100A4-myosin IIA peptide binding, primary screen, biochemical, fluorescence polarization, TAMRA-MyoIIA peptide; Protein S100-A4 (Homo sapiens), P26447; inhibition, % at 10.7 µM; 0.14% of 360,000 active;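 active = mean inhibition of at least 70% across replicates, with every replicate also reaching that level; inconclusive = mean inhibition reaches 70% but some replicates fall short; inactive = mean inhibition below 70%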
# Target sequence (P26447 whole entry, looked up): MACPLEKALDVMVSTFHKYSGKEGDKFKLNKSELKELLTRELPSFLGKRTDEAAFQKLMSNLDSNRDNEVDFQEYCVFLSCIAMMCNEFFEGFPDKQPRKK
#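 System – human S100A4 monomer protein, biochemical binding assay · Buffer or medium – Calcium-containing HEPES buffer, pH 7.2 · Timing – 5 min between mix addition and reading · Also added – TAMRA-labelled myosin IIA heavy-chain peptide probe, 5 nM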
# miR-122 sensor: miR-122 Renilla sensor signal increase in Huh7, primary screen, miR-122 inhibitor project, cell-based, single point, plate reader; activation (reporter increase), % at 12.5 µM; Huh7 miR-122 Renilla luciferase sensor, 48 h; neutral wells = 0, positive control = 100; AID 602342, 2012; 0.3% of 340,000 active;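 active = mean replicate activation score at least 90 and every replicate individually at or above 90; inconclusive = only one of the two criteria met; inactive = neither criterion met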;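 note: higher luciferase means less miR-122 activity so hits act as miR-122 inhibitors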
# SIRT5 inh: SIRT5 desuccinylase inhibitors, primary screen, biochemical, fluorescence imaging, single point, set 5 | inhibition, % at 15 µM | NAD-dependent protein deacylase sirtuin-5, mitochondrial (Homo sapiens), Q9NXA8 | 1.1% of 330,000 active | Purified SirT5, succinyl-peptide AMC, trypsin-coupled fluorescence | AID 652115, 2013; in the data active = inhibition above about 15%; inconclusive = no clear call, values can overlap the other calls
# Target sequence (Q9NXA8 whole entry, looked up): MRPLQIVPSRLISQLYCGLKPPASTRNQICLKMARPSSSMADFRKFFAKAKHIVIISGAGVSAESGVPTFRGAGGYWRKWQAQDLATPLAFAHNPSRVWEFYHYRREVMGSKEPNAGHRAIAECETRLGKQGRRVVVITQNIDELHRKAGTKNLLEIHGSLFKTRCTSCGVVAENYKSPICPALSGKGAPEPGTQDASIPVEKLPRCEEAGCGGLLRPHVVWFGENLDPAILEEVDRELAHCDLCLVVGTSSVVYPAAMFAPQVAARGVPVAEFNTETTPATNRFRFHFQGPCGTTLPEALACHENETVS
# * marks the source's active call; other numbers are inactive results; u = inconclusive; x = not tested or not shown; [ ] = dose if it differs, or a comment. In the library only some 2.5% were active in any assay of this set; here they are far more common.
SMILES,E-selectin induc,FGF22 binding,S100A4 MyoIIA,miR-122 sensor,SIRT5 inh
COc1ccc(CCNC(=O)CCc2ccc(S(=O)(=O)NC(C)C)cc2)cc1OC,-1,x,x,x,x
O=C(COc1ccccc1)N1CCN(S(=O)(=O)c2ccc(Br)cc2)CC1,x,0,-3,-1,-2
Cc1noc(C)c1NC(=O)Nc1ccc2c(c1)CC(=O)N([C@H](C)CO)C[C@@H](C)[C@H](CN(C)C(=O)Nc1ccc(F)cc1)O2,39*,0,9,4[16.7 µM],-3
COc1ccc(OC)c(N(CC(=O)N2CCC(C)CC2)S(=O)(=O)c2ccccc2)c1,x,x,x,232*,x
O=C(C[C@@H]1CC[C@H]2[C@@H](COC[C@H](O)CN2CC2CCOCC2)O1)NCC1CCCCC1,0,0,10,-1[16.7 µM],0
C[C@@H]1CCCCO[C@H](CN(C)C(=O)Cc2ccccc2)[C@H](C)CN([C@H](C)CO)C(=O)c2cc(NS(=O)(=O)c3ccccc3)ccc2O1,0,-1,58,12[16.7 µM],16*
Cc1ccc(C)c(S(=O)(=O)Nc2ccccc2C(=O)Nc2ccc(S(=O)(=O)Nc3ncccn3)cc2)c1,0,0,-12,18,19*
CCCC#Cc1ccc(CC[C@H]2O[C@H]3CC[C@@H](CO)O[C@H]3C[C@@H]2n2cc(C(C)(C)O)nn2)cc1,x,x,-3,x,-5
CCN1[C@@H]2Cn3c(ccc(-c4ccccc4OC)c3=O)[C@H]1[C@@H](C(=O)N[C@@H](C)c1ccccc1)[C@@H]2CO,0,0,-2,x,1
Nc1cc(=O)[nH]n1C1CCCCC1,x,43*,-1,-6,0
CN1CCC(=NNC(=O)c2cn(-c3ccccc3)nc2-c2ccccc2)CC1,x,43*,-4,-5,-2
O=C1OCC2=C1C(c1ccc(F)cc1)c1cc3c(cc1N2)OCO3 (centres undefined),0,43*,14,x,-2
COc1ccc(C)cc1S(=O)(=O)Nc1ccc(F)cc1,x,x,39,113*,x
C[C@H](NC(=O)C[C@@H]1CC[C@H](NC(=O)C2CCC2)[C@H](CO)O1)c1ccccc1,0,-1,17,x,3
CC(=O)c1sc(NC(=O)c2ccc(C)c(C)c2)nc1C,x,44*,0,x,x
COCCNC(=O)C[C@@H]1CC[C@H]2[C@@H](COC[C@@H](O)CN2Cc2cccc(-c3ccncc3)c2)O1,0,x,-4,-2[16.7 µM],11
CO/N=C/C(C(C)=O)C(=O)Nc1ccc(Cl)cc1Cl (centres undefined),0,43*,-2,11,0
CCCNC(=O)Nc1ccc2c(c1)C(=O)N(C)[C@@H]1CC[C@@H](CC(=O)OC)O[C@@H]1CO2,0,0,11,30[16.7 µM],-3
CCN(CC)c1ccc(N)cc1S(=O)(=O)Nc1ccccc1OC,0,0,3,27,0
COc1cc(/C(C)=N/NC(=O)c2ccc(CSc3nncn3C)cc2)cc(OC)c1OC,0,43*,-6,-4,2
C[C@H]1CN([C@@H](C)CO)S(=O)(=O)c2ccc(-c3ccccc3)cc2O[C@@H]1CN(C)C,0,0,0,0[16.7 µM],2
Cc1ccccc1Nc1nnc(SCc2cc([N+](=O)[O-])cc3c2OCOC3)s1,x,0,-1,-3,0
Cc1noc(C)c1S(=O)(=O)Nc1ccc2c(c1)CC(=O)N([C@H](C)CO)C[C@H](C)[C@H](CN(C)S(=O)(=O)c1ccccc1)O2,0,0,3,-1[16.7 µM],-3
O=C(Nc1ccc(CSc2ccccc2)cc1)c1ccccc1,x,0,-4,x,15*
CSc1ccccc1OCc1cc(C(=O)NCCN2CCCC(O)C2)no1 (centres undefined),0,0,-9,2,-1
SMILES,E-selectin induc,FGF22 binding,S100A4 MyoIIA,miR-122 sensor,SIRT5 inh
CN(C)S(=O)(=O)c1ccc(NC(=O)CN2CCC(Cc3ccccc3)CC2)cc1,x,44*,-1,-9,0
c1ccc2c(c1)CCN(C1=Nc3cccc4cccc1c34)C2,x,43*,-9,30,-1
Cc1ccc(S(=O)(=O)NC[C@H]2CC[C@@H]3[C@@H](CN3Cc3cc(-c4ccccc4)on3)O2)cc1,x,x,1,x,9
NC(=S)NN=Cc1ccc(-c2ccc(S(=O)(=O)Nc3ncccn3)cc2)o1,x,0,-4,x,46*
CCCCSc1nc2c([nH]1)c(=S)n(C)c(=O)n2C,1,0,-1,x,-3
N#C[C@H]1[C@@H](c2ccccc2)[C@H](CO)N1C(=O)CN1CCOCC1,0,0,5,x,1
O=C(CN1C(=O)C2C3C=CC(C3)C2C1=O)Nc1ccc2nccnc2c1 (centres undefined),0,1,8,-4,x
CCOc1ccc2nc(NC(=O)CS(=O)(=O)c3ccc(C)cc3)sc2c1,x,x,-1,-2,32*
Cc1ccc2nc(SCC(=O)Nc3ccc4[nH]c(=O)[nH]c4c3)[nH]c2c1,0,0,-2,12,1
COc1cccc(-c2nnc(SC(C(=O)c3c[nH]c4ccccc34)c3ccccc3)n2C)c1 (centres undefined),1,43*,1,x,-1
Cc1ccc(S(=O)(=O)Nc2ccc3c(c2)C(=O)N([C@@H](C)CO)C[C@H](C)[C@H](CN(C)S(C)(=O)=O)OCCCC[C@@H](C)O3)cc1,1,0,-5,10[16.7 µM],3
CCCNS(=O)(=O)c1ccc(CCC(=O)NCCc2ccc(OC)c(OC)c2)cc1,0,44*,0,x,-2
O=C(N/N=C/c1ccc(OC2CSC2)cc1)c1ccc(CN2CCOCC2)cc1,0,0,0,-3,28*
C[C@]12CCC(=O)CC1CCC1C2CC[C@@]2(C)C1CC[C@@]21CCO1 (some centres undefined),50*,0,-1,-3,-6
Cc1ccccc1-c1ccc2c(c1)O[C@H](CN(C)C(=O)Nc1ccc(F)cc1)[C@H](C)CN([C@H](C)CO)S2(=O)=O,0,0,4,47[16.7 µM],16*
O=C(c1ccc(CSc2ccccc2)cc1)N1CCN(c2ccccc2)CC1,0,43*,-5,-4,1
O=C(Nc1ccc2c(c1)[C@H]1C[C@H](CC(=O)N3CCCCC3)O[C@@H](CO)[C@H]1O2)C1CCC1,0,0,-3,-4[16.7 µM],2
